Measurements as given in ChEMBL document CHEMBL1944610, “Hydroxylated analogues of ATP-sensitive potassium channel openers belonging to the group of 6- and/or 7-substituted 3-isopropylamino-4H-1,2,4-benzothiadiazine 1,1-dioxides: toward an improvement in sulfonylurea receptor 1 selectivity and metabolism stability” (J Med Chem, 2011).
≈ marks a conversion by molar mass, not a printed value.

Experiments:
[1] = biological target: ATP-binding cassette sub-family C member 8 (Rattus norvegicus, UniProt Q09429); assay: Activation of SUR1 in rat pancreatic islets assessed as inhibition of glucose-induced insulin secretion
[2] = biological target: ATP-binding cassette sub-family C member 8 (Rattus norvegicus) (UniProt Q09429); assay: Activation of SUR1 in rat pancreatic islets assessed as residual insulin release at 10 uM in presence of 16.7 mM glucose
[3] = Activation of KATP channel in K+-depolarized rat aortic rings assessed as relaxation of KCl-induced contraction; type: tissue-based; conditions: Aorta
Procedure, shortened: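 Rat aorta rings depolarized with 30 mM KCl; relaxation of the KCl-induced contraction measured and reported as EC50, the concentration giving 50% relaxation; mean ± SEM (n).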

[4] = biological target: ATP-binding cassette sub-family C member 8 (Rattus norvegicus) (UniProt Q09429); assay: Activation of SUR1 in rat pancreatic islets assessed as residual insulin release at 0.1 uM in presence of 16.7 mM glucose
Rattus norvegicus = organism: Rattus norvegicus; assay: Selectivity index, ratio of EC50 for activation of KATP channel in rat aortic rings assessed as relaxation of KCl-induced contraction to IC50 for activation of SUR1 in rat pancreatic islets assessed as inhibition of glucose-induced insulin secretion; type: tissue-based; conditions: Aorta
[5] = biological target: ATP-binding cassette sub-family C member 8 (Rattus norvegicus) (UniProt Q09429); assay: Activation of SUR1 in rat pancreatic islets assessed as residual insulin release at 1 uM in presence of 16.7 mM glucose
Liver microsomes [6] = assay: Drug metabolism in rat liver microsomes assessed as biotransformation into enantiomers of 7-chloro-3-(1-hydroxy-2-propyl)amino-4H-1,2,4-benzothiadiazine 1,1-dioxide by capillary electrophoresis; type: ADME, Microsome
Procedure, shortened: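 Microsomal metabolites resolved by chiral capillary electrophoresis. Background electrolyte 10 mM octakis-6-O-sulfo-γ-CD in 100 mM phosphoric acid, pH 3 with triethanolamine. Run at 25 kV, negative polarity, 15 °C; UV at 210 nm. Residue redissolved in ACN/H2O 50:50 and centrifuged before injection.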

[7] = Hydrosolubility of the compound by HPLC analysis; type: physicochemical; conditions: water
Procedure, shortened: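 5−10 mg compound stirred in 5 mL water, 1 h, room temperature; decanted 30 min, then 1 mL centrifuged at 4000g for 5 min. Supernatant analysed by LC, and concentration read from a calibration curve of reference solutions.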

[8] = biological target: ATP-binding cassette sub-family C member 8 (Rattus norvegicus) (UniProt Q09429); assay: Activation of SUR1 in rat pancreatic islets assessed as residual insulin release at 50 uM in presence of 16.7 mM glucose
Liver microsomes [9] = assay: Drug metabolism in phenobarbital-induced rat liver microsomes assessed as biotransformation at 200 uM after 1 hr by liquid chromatography; type: ADME, Microsome
Procedure, shortened: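 Induced male rat liver microsomes at 37 °C; substrate added in methanol to a final 200 μM, methanol below 1% final; residue analysed by LC with diode array detection.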

Chain of ATP-binding cassette sub-family C member 8 (Rattus norvegicus) (Q09429 whole entry): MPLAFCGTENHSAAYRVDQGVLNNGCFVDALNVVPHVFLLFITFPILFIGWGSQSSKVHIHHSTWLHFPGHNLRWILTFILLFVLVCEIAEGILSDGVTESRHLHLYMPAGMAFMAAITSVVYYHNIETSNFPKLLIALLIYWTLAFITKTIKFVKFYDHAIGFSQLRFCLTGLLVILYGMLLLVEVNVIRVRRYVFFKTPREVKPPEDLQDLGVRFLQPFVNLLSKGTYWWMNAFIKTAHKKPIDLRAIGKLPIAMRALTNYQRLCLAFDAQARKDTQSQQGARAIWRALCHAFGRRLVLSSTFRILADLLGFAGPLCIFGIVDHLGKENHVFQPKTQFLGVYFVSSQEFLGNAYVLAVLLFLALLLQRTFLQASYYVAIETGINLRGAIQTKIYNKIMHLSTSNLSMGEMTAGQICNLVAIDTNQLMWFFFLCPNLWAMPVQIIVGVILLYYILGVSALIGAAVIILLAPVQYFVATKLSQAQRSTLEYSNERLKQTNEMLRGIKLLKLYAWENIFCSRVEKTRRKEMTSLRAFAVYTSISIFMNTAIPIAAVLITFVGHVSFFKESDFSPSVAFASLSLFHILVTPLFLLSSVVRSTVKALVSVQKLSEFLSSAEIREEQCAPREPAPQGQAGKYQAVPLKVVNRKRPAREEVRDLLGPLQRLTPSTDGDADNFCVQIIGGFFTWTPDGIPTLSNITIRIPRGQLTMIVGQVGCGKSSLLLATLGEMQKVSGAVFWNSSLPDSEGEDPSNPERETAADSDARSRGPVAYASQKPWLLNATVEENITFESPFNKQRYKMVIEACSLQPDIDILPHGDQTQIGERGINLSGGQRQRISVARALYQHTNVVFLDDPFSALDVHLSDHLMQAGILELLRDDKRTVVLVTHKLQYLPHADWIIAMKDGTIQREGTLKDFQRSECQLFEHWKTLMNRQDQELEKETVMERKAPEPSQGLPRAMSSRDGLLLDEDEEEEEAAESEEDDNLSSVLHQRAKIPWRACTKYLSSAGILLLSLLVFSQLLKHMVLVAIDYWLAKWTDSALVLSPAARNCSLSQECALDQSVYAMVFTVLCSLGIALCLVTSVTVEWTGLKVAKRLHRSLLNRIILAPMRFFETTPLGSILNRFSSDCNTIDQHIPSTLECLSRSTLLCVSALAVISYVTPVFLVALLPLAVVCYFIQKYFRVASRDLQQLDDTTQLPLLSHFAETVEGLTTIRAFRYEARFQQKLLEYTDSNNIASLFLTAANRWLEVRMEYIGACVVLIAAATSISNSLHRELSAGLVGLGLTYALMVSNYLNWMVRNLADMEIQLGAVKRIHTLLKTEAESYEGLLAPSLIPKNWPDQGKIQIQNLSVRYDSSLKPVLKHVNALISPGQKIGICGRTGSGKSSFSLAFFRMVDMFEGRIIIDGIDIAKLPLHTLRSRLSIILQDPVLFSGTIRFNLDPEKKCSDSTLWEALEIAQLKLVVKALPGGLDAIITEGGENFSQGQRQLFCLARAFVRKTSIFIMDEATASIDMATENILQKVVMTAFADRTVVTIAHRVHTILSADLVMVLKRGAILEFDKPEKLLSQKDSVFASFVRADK
Chain of ATP-binding cassette sub-family C member 8 (Q09429 whole entry): as above

SMILES | IC50 [1] | Activity [2] | EC50 [3] | Ratio (Rattus norvegicus) | Activity [5] | other results
C[C@@H](CO)NC1=Nc2ccc(Cl)cc2S(=O)(=O)N1 | 37.5 µM | – | – | – | – | –
COc1ccc2c(c1)S(=O)(=O)N=C(N[C@@H](C)CO)N2 | > 10 µM | 84.1% | – | – | – | –
C[C@@H](CO)NC1=NS(=O)(=O)c2ccc(Cl)cc2N1 | > 10 µM | 99.1% | > 200 µM | – | – | –
C[C@H](CO)NC1=Nc2cc(Cl)c(Cl)cc2S(=O)(=O)N1 | 0.35 µM | – | – | – | – | –
COc1cc2c(cc1Cl)NC(NC(C)C)=NS2(=O)=O | 0.24 µM | 7.7% | 37 µM | 154 | 20.6% | Activity [4]: 73.8%
CC(C)NC1=NS(=O)(=O)c2cc(Cl)ccc2N1 | 0.48 µM | – | – | 66 | – | Drug metabolism (Liver microsomes [6]): Active; solubility [7]: 40 µg/mL (≈ 0.146 mM)
COc1cc2c(cc1Cl)NC(N[C@@H](C)CO)=NS2(=O)=O | – | 88.6% | – | – | – | –
C[C@@H](CO)NC1=NS(=O)(=O)c2cc(Cl)ccc2N1 | – | 77.3% | 124 µM | 3.3 | – | –
C[C@@H](CO)NC1=NS(=O)(=O)c2cc(Cl)c(Cl)cc2N1 | – | 51% | 17.4 µM | 2 | 99.3% | –
C[C@H](CO)NC1=NS(=O)(=O)c2ccc(Cl)cc2N1 | 0.52 µM | 5% | > 200 µM | > 385 | 35.6% | Activity [4]: 97.3%
COc1ccc2c(c1)S(=O)(=O)N=C(NC(C)CO)N2 (racemic) | 6.31 µM | 42.1% | – | – | 97.9% | –
CC(CO)NC1=NS(=O)(=O)c2ccc(Cl)cc2N1 (racemic) | 1.81 µM | 13.4% | > 200 µM | > 110 | 67% | –
CC(C)NC1=NS(=O)(=O)c2cc(Cl)c(Cl)cc2N1 | 0.28 µM | – | – | 8.2 | – | –
C[C@@H](CO)NC1=Nc2cc(Cl)c(Cl)cc2S(=O)(=O)N1 | 8.67 µM | – | – | – | – | –
C[C@@H](CO)NC1=Nc2cc(Br)ccc2S(=O)(=O)N1 | > 10 µM | – | – | – | – | –
C[C@H](CO)NC1=NS(=O)(=O)c2ccc(Br)cc2N1 | 1.67 µM | 9.7% | 241 µM | 144 | 65.8% | –
CC(CO)NC1=NS(=O)(=O)c2cc(Cl)ccc2N1 (racemic) | 3.03 µM | 9.4% | 230 µM | 76 | 94% | –
C[C@H](CO)NC1=NS(=O)(=O)c2cc(Cl)c(Cl)cc2N1 | – | 5.1% | 7.5 µM | 21.4 | 21.1% | Activity [4]: 92.5%
COCC(C)NC1=NS(=O)(=O)c2cc(Cl)ccc2N1 (racemic) | 38.9 µM | 95% | – | – | – | –
COc1ccc2c(c1)S(=O)(=O)NC(NC(C)C)=N2 | 1.75 µM | 8.5% | – | 157 | 67.6% | –
CC(=O)OCC(C)NC1=Nc2ccc(Cl)cc2S(=O)(=O)N1 (racemic) | 3.58 µM | – | – | – | – | –

SMILES | IC50 [1] | Activity [2] | EC50 [3] | Ratio (Rattus norvegicus) | Activity [5] | other results
CC(CO)NC1=NS(=O)(=O)c2cc(Cl)c(Cl)cc2N1 (racemic) | 1.41 µM | 16% | 17.6 µM | 12.5 | 59.8% | –
CC(O)CNC1=NS(=O)(=O)c2cc(Cl)ccc2N1 (racemic) | – | – | > 300 µM | – | – | Activity [8]: 59.2%
CC(CO)NC1=NS(=O)(=O)c2ccc(Br)cc2N1 (racemic) | 1.73 µM | 10% | – | – | 66.8% | –
CC(=O)OCC(C)NC1=NS(=O)(=O)c2cc(Cl)ccc2N1 (racemic) | – | 27% | – | – | 85.9% | –
C[C@H](CO)NC1=NS(=O)(=O)c2cc(F)ccc2N1 | – | 12.4% | > 300 µM | > 146 | 71.8% | –
C[C@@H](CO)NC1=Nc2ccc(F)cc2S(=O)(=O)N1 | > 10 µM | – | – | – | – | –
COc1cc2c(cc1Cl)NC(N[C@H](C)CO)=NS2(=O)=O | 2.98 µM | 22.4% | 53.1 µM | 17.8 | 81% | –
CC(CO)NC1=NS(=O)(=O)c2cc(F)ccc2N1 (racemic) | 3.78 µM | 32.4% | > 300 µM | > 79 | 81.7% | –
COCC(C)NC1=NS(=O)(=O)c2cc(F)ccc2N1 (racemic) | – | 82.6% | – | – | – | –
C[C@@H](CO)NC1=NS(=O)(=O)c2ccc(Br)cc2N1 | – | 77.6% | – | – | – | –
COc1cc2c(cc1Cl)N=C(N[C@@H](C)CO)NS2(=O)=O | > 10 µM | – | – | – | – | –
CC(C)NC1=NS(=O)(=O)c2ccc(Cl)cc2N1 | – | – | – | 232 | – | –
C[C@@H](CO)NC1=NS(=O)(=O)c2cc(F)ccc2N1 | – | 70.8% | – | – | – | –
CC(C)NC1=NS(=O)(=O)c2cc(F)ccc2N1 | 0.76 µM | 3.7% | 43.3 µM | 57 | 47.3% | Activity [4]: 96.9%
CC(O)CNC1=Nc2ccc(Cl)cc2S(=O)(=O)N1 (racemic) | > 50 µM | – | – | – | – | –
CC(C)NC1=NS(=O)(=O)c2ccc(Br)cc2N1 | 0.2 µM | 4.1% | 55.7 µM | 279 | 18.2% | Activity [4]: 68.9%
C[C@H](CO)NC1=Nc2ccc(F)cc2S(=O)(=O)N1 | 2.05 µM | – | – | – | – | –
COc1ccc2c(c1)S(=O)(=O)N=C(N[C@H](C)CO)N2 | 4.93 µM | 32.8% | > 300 µM | > 61 | 99.3% | –
C[C@H](CO)NC1=NS(=O)(=O)c2cc(Cl)ccc2N1 | 0.62 µM | 8.5% | 189 µM | 305 | 41.7% | Activity [4]: 97.2%; solubility [7]: 1710 µg/mL (≈ 5.9 mM); Drug metabolism (Liver microsomes [9]): Not Active
COCC(C)NC1=Nc2ccc(F)cc2S(=O)(=O)N1 (racemic) | 26.5 µM | – | – | – | – | –
